The results in this text go back to article PMC2743114 (Journal of immunological methods, 2009).

Assay [1] concerns the target T1, hCD1c dimer (Homo sapiens, UniProt P29017).
T1 sequence (P29017 18-302 limits assumed): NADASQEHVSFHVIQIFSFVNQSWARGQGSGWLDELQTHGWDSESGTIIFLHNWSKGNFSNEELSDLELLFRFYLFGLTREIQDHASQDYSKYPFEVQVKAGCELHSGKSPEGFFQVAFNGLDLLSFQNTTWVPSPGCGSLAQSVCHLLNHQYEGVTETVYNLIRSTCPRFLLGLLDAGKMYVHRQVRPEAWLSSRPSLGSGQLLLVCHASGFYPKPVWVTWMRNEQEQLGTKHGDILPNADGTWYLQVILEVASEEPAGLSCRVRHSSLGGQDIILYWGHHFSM
In words: Direct ELISA binding of Biotinyl PE without competitor. The conditions noted are these: pH 4–10 tested, Biotinyl PE 1μg/mL, overnight 37°C, no competitor. In a few lines: (§1)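 Biotinyl PE (1μg/mL) was incubated overnight at 37°C with hCD1 dimer or mouse IgG1 isotype control. Incubation was in PBS adjusted with HCl or NaOH to pH 4–10, in plates coated with anti-mouse IgG Fc antibody. A well without biotinylated PE at pH 7 served as background. Assays were run in triplicate.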

Assay [2] concerns the target T2, hCD1d dimer (Homo sapiens, UniProt P15813).
T2 sequence (P15813 20-301 limits assumed): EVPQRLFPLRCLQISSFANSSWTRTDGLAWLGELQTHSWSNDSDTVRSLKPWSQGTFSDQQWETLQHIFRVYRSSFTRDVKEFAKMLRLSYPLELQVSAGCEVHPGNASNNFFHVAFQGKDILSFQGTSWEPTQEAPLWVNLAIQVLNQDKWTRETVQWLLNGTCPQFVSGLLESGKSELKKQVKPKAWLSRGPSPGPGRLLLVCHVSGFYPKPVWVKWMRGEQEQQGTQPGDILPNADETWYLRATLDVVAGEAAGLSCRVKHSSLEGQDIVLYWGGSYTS
The assay is described as follows: Direct ELISA binding of Biotinyl PE without competitor. The settings on record: Biotinyl PE 1μg/mL. A general note: In an ELISA, binding on a coated surface is turned into a signal by an enzyme label.

In assay [3] the test system is mouse IgG1. In words: Direct ELISA binding of Biotinyl PE to isotype control. The conditions noted are these: specificity control. The essentials:
as §1

Assay [4] deals with T3, hCD1b dimer (Homo sapiens, UniProt P29016). The assay is described as follows: Direct ELISA binding of Biotinyl PE without competitor. The settings on record: pH 4–10 tested, Biotinyl PE 1μg/mL, overnight 37°C, no competitor. In a few lines:
as §1

The target of assay [5] is T3, hCD1b dimer. The assay is described as follows: Competitive ELISA assay. Format: binding. In a few lines:
(§2)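 Dimers are hCD1 α1–α3 fused to mouse IgG with β2m, expressed in J558L cells and purified on Protein G. Plates were coated overnight at 4°C with goat anti-mouse IgG Fc (10μg/mL, pH 9.6), then blocked 1 h. Dimer (5μg/mL), competitor lipid and Biotinyl PE (2μg/mL) in PBS were incubated overnight at 37°C and detected with HRP-avidin. Assays were run in triplicate. Ki = IC50/(1+[B-PE]/Kd), with Kd fitted from competitor-free Biotinyl PE titration.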

Assay [6] deals with T2, hCD1d dimer. In words: Competitive ELISA assay. It is filed as binding. In a few lines: as §2
Assay [7] deals with T1, hCD1c dimer. The assay is described as follows: Competitive ELISA assay. It is filed as binding. In a few lines: as §2

T3 sequence (P29016 18-303 limits assumed): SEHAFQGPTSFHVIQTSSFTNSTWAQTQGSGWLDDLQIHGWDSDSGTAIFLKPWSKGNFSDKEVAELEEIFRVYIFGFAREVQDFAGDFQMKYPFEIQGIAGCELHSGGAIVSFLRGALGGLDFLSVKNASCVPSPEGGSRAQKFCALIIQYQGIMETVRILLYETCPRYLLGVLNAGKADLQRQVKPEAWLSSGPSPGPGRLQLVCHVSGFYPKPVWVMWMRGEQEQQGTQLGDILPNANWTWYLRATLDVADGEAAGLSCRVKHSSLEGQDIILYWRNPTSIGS

In the case of `CCCCCCCC/C=C\CCCCCCCC(=O)OC[C@H](COP(=O)(O)OCCNC(=O)CCCC[C@@H]1SC[C@@H]2NC(=O)N[C@@H]21)OC(=O)CCCCCCC/C=C\CCCCCCCC` [Biotinyl PE, 1,2-Dioleoyl-sn-Glycero-3-Phosphoethanolamine-N-(Biotinyl)], the “optimal pH for binding to CD1c” value in assay [1] is on record as 4-5. In assay [2] (37°C, optimal condition), the “time to reach a peak level of binding to hCD1d” value amounted to 8 h. Moreover, the “optimal pH for binding to CD1d” value in assay [2] (pH 4–10 tested, overnight 37°C, no competitor) is given as 5-7. Besides, the “binding to mouse IgG1 (isotype control)” value in assay [3] is “failed to bind”. Besides, the “optimal pH for binding to CD1b” value in assay [4] was 4-5.

As usually defined, the Ki is the equilibrium dissociation constant of an inhibitor or competing ligand from its target. A low value points to tighter binding. With `CCCCCCCCCCCCCCCCCCCCCCCCCC(=O)N[C@@H](CO[C@H]1O[C@H](CO)[C@H](O)[C@H](O)[C@H]1O)[C@H](O)[C@H](O)CCCCCCCCCCCCCC` [α-GalCer, α-galactosylceramide], the inhibitory constant (Ki) in assay [5] was found to be 2840 nM; in assay [6], 97 nM; in assay [7] it was 1370 nM.

As for Mycolic acid, the “binding to CD1b (inhibition of Biotinyl PE binding), in words” value in assay [5] (competitive ELISA) is “unable to detect the binding”.
